Screening results from PubChem.
MEKK3 PB1 HTS – modulators of MEKK3-MEK5 PB1 binding, primary screen, biochemical, wildtype MEKK3, multiplex bead flow cytometry, Alexa488-MEK5 | binding response (% of control), % at 10 µM | 290,000 tested, 1.4% active | Mitogen-activated protein kinase kinase kinase 3 (Homo sapiens), Q99759 | AID 1529, 2009 | bead-based flow cytometry, Alexa488-MEK5 binding to MEKK3; actives lie on both sides; 0 = blocked by unlabeled MEK5, 100 = vehicle;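 active = binding response more than 3 SD above or below the average of its plate-row segment, actives on both sides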;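 note: Alexa488 bead fluorescence after subtracting the streptavidin-only scavenger bead signal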
Target sequence (Q99759 whole entry, looked up): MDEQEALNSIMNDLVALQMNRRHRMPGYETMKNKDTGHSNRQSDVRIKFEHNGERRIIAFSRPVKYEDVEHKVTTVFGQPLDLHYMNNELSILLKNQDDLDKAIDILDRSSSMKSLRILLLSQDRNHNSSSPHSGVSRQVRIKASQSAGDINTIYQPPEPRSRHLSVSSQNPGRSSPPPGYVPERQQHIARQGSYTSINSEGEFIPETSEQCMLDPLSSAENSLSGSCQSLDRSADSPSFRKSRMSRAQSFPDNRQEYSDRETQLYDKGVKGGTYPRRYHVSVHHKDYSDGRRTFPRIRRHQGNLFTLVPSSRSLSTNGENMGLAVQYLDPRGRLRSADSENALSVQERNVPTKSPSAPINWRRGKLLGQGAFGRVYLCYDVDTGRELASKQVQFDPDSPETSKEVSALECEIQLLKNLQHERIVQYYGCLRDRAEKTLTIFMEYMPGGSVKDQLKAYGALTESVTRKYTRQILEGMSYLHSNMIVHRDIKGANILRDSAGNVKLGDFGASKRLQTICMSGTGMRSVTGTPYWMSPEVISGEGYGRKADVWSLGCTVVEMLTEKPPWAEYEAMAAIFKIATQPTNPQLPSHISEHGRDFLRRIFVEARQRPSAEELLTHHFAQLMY
MEKK2 mut-MEK5 – MEK5 binding signal on mutant MEKK2 PB1, primary screen, biochemical, multiplex bead flow cytometry, Alexa488-MEK5; Alexa488-MEK5 binding to MEKK2 mutant; percent response, % at 10 µM; 290,000 tested, 0.35% active; in the data active = percent response above about 24%, passing the limit was not always enough
MEKK2wt PB1 HTS – modulators of MEK5 binding to wildtype MEKK2, primary screen, biochemical, multiplex bead flow cytometry, Alexa488-MEK5; Mitogen-activated protein kinase kinase kinase 2 (Homo sapiens), Q9Y2U5; Alexa488-MEK5 binding to MEKK2 WT; actives lie on both sides; binding response (% of control), % at 10 µM; 290,000 tested, 1.1% active; AID 1531, 2009; in the data active = binding response below about 67% or above about 130%
Hep lipid drop – inhibitors of hepatocyte lipid droplet formation, primary screen, imaging, high-throughput imaging, BODIPY stain; AML12 mouse hepatocytes, oleate lipid droplets; inhibition, % at 6.5 µM; 240,000 tested, 0.4% active; AID 1656, 2009;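 active = lipid droplet intensity inhibited by at least 50%, with more than 500 cells counted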
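System: AML12 hepatocytes (mouse). Probe or stimulus: oleic acid at 100 µM to induce lipid droplet formation. Times: overnight treatment with compound plus oleate. Detection: Image-based BODIPY and DAPI two-channel analysis. Evaluation: percent inhibition of filter-corrected integrated lipid droplet intensity per well.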
MEKK2wt confirm – modulators of MEK5 binding to wildtype MEKK2, confirmation, biochemical, single concentration, multiplex bead flow cytometry. binding response (% of control), % at 10 µM. Alexa488-MEK5 binding to MEKK2 WT; actives lie on both sides. shares compounds with MEKK3 PB1 HTS. 5,900 tested, 2.4% active; in the data active = binding response below about 16% or above about 210%; inactive = in between
MEKK2mut confirm – mutant MEKK2 PB1-MEK5 binding signal retest – biochemical, single concentration, multiplex bead flow cytometry, confirmation | Alexa488-MEK5 binding to MEKK2 mutant | shares compounds with MEKK3 PB1 HTS | percent response, % at 10 µM | 5,900 tested, 2% active; in the data active = percent response mostly above about 71%, no sharp cut-off; inactive = mostly below about 38%;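 note: higher means compound restores mutant binding toward wildtype level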
MEKK3-MEK5 inh – MEKK3 wild-type PB1 binding to MEK5, inhibitors, confirmation, biochemical, bead multiplex flow cytometry, single concentration, wildtype; shares compounds with MEKK3 PB1 HTS; Alexa488-MEK5 binding to MEKK3; active compounds read low; binding response (% of control), % at 10 µM; 5,900 tested, 1.8% active;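 active = binding response below 72% of control, or above a set upper limit, though filed actives all read lower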;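 note: 100% = DMSO only wells and 0% = binding blocked by excess unlabeled MEK5; lower values mean stronger disruption of MEK5 binding to MEKK3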
Starred values were filed as active, the others as inactive; · = no result shown; [ ] = another dose, or the depositor's remark. An excerpt weighted towards active compounds, which were near 2.6% of everything screened.

SMILES	MEKK3 PB1 HTS	MEKK2 mut-MEK5	MEKK2wt PB1 HTS	Hep lipid drop	MEKK2wt confirm	MEKK2mut confirm	MEKK3-MEK5 inh
Cc1ccc(NC(=S)N2CCN(S(=O)(=O)c3c(F)cccc3F)CC2)cc1C	102	-10	97	2	·	·	·
COc1cccc(/C(C)=N/NC(=O)c2cc(-c3cccnc3)nc3ccccc23)c1	129*	-1	104	6	102	1	104
COC(=O)CCC(=O)OC1(C)C(=O)C=C2C=C(C3CC3)N(CCc3c[nH]c4ccccc34)C=C2C1=O (stereo not drawn)	0.0*[inhibitor]	-5	0.0*[inhibitor]	-9	95	0	95
O=C(Nc1nc(-c2ccccc2)cs1)C1CCCCN1S(=O)(=O)c1ccccc1 (stereo not drawn)	98	0	95	41	·	·	·
COc1ccc2oc(CS(=O)c3ccccc3)c(C(=O)O)c2c1 (stereo not drawn)	104	7	111	-15	·	·	·
Cc1ccccc1C(=O)Nc1ccnn1C1CCN(C(=O)C2CCOC2)CC1 (stereo not drawn)	105	9	111	0	·	·	·
CCCCNC(=O)CCCCn1c(=S)[nH]c2c([nH]c3ccc(OC)cc32)c1=O	101	1	97	14	·	·	·
O=C(CCS(=O)(=O)c1ccc(Br)cc1)NCCC1=CCCCC1	102	2	103	-2	·	·	·
Cc1c(C(=O)c2ccccc2C(=O)O)sc2ccccc12	106	7	110	-6	·	·	·
CCn1c(=O)c(=O)[nH]c2c(=O)oc3ccc(S(=O)(=O)Nc4ccccc4)cc3c21	95	1	94	13	·	·	·
CCC(C)(C)n1nnnc1C(c1cccnc1)N1CCN(c2cccc(C(F)(F)F)c2)CC1 (stereo not drawn)	123*	7	120	·	101	-2	102
COc1ccc(CNCCCSc2ncccn2)c(OC)c1	103	22	128	6	·	·	·
COc1ccccc1CNC(=O)COC(=O)Cc1ccc(Cl)cc1	107	13	115	-8	·	·	·
Cc1nn(CCO)c2c1C(=O)CCC2	128*	12	116	-4	106	3	105
CC(/C=N/NC(=O)c1ccco1)=C\c1ccccc1	114	-2	102	-25	·	·	·
O=C(NNc1c(Cl)cncc1Cl)c1sccc1Cl	132*	27	128	-7	99	1	104
Cc1ccc(Nc2nc(N)c([N+](=O)[O-])c(NCc3ccco3)n2)cc1	152*	1	112	16	90	-1	99
C#CCOCCOCCOCCNc1nc(N2CCN(C(=O)[C@H]([C@@H](C)CC)n3cc([C@@H](N)Cc4ccc(O)cc4)nn3)CC2)nc(N2CCN(C(=O)[C@H](CCCCN)n3cc([C@@H](N)CO)nn3)CC2)n1	110	46	171*	-1	189	132*	113
COc1cc(CC(=O)OCC(=O)Nc2cc([N+](=O)[O-])ccc2Cl)cc(OC)c1OC	97	9	58*[inhibitor]	-16	90	-6	97
CC(=O)C1=C(C)N2CCN=C2S1	116	14	107	0	·	·	·
O=C(NCc1ccco1)/C(=C/C=C/c1ccccc1)NC(=O)c1ccco1	98	-8	93	-6	·	·	·
Cc1ccc(OCC(=O)Nc2nnc(S(=O)(=O)N3CCC(C)CC3)s2)cc1	98	4	97	-23	·	·	·
Cc1cc(-c2nnc(CCC(=O)NC(Cc3ccccc3)c3ccccc3)o2)no1 (stereo not drawn)	102	13	111	2	·	·	·
O=C(Nc1ccc(Cl)c(C(F)(F)F)c1)c1ccncc1	2.0*[inhibitor]	-46	5.0*[inhibitor]	-44	103	-7	103
Fc1ccc(CSc2nnc(-c3ccco3)o2)cc1	1.0*[inhibitor]	-57	85	0	97	-8	95
SMILES	MEKK3 PB1 HTS	MEKK2 mut-MEK5	MEKK2wt PB1 HTS	Hep lipid drop	MEKK2wt confirm	MEKK2mut confirm	MEKK3-MEK5 inh
NC(=O)NC(=O)COC(=O)c1cccnc1Nc1ccccc1F	65*[inhibitor]	-49	62*[inhibitor]	0	107	2	107
COc1ccc2cc3cc(C(=O)NC(C)C)oc3nc2c1	124*	5	117	3	101	0	103
O=C(COC(=O)Cc1ccccc1F)Nc1ccc2c(c1)OCCO2	138*	0	107	-3	101	-6	102
Cc1ccc(N2CC(C(=O)Nc3ccc(S(=O)(=O)N4CCCC4)cc3)CC2=O)cc1 (stereo not drawn)	60*[inhibitor]	-13	45*[inhibitor]	9	100	9	104
COc1ccccc1Nc1nc(NCCO)c2ccccc2n1	110	1	103	·	·	·	·
CCN1CCN(c2ccc(NC(=O)CCc3c(C)nc4c(-c5ccc(F)cc5)c(C)nn4c3C)cc2)CC1	104	20	146*	-8	132	24	108
COc1ccccc1N1CCN(C2CCN(S(=O)(=O)c3ccc4ccccc4c3)CC2)CC1	103	3	145*	·	118	1	92
O=C(N[C@@H]1C[C@H]2CC[C@@H]1C2)c1ccco1	107	2	104	-1	·	·	·
Cc1cc(N/N=C/c2ccc(F)cc2)nc(NCc2ccccc2)n1	100	9	130	1	·	·	·
Cc1ccc(-c2nn(-c3ccccc3)cc2CO)cc1	107	11	110	-5	·	·	·
O=C(Nc1cccnc1)c1cc(F)c(F)cc1Cl	1.0*[inhibitor]	-68	1.0*[inhibitor]	14	109	3	96
Cc1cc(C)cc(OCCCCCNCCO)c1	103	8	105	-3	·	·	·
Nc1cccc(NP(=O)(c2ccccc2)c2ccccc2)c1	97	-1	97	-1	·	·	·
Cc1ccc(S(=O)(=O)Nc2ccc(NC(=O)c3cccnc3)cc2)cc1	94	1	84	1	·	·	·
COC(=O)c1c(NC(=O)CN(c2ccccc2)S(C)(=O)=O)sc2c1CCCC2	161*	2	108	31	98	-6	100
COc1ccc(/C=C/C2=CCN(Cc3ccc(OC)cc3)CC2)cc1	94	-12	101	-22	·	·	·
O=C(N1CCC(n2nc(-c3ccccc3)oc2=O)CC1)C1(c2ccc(Cl)cc2)CC1	99	-2	97	6	·	·	·
O=C(COC(=O)c1ccccc1)Nc1ccccc1Br	46*[inhibitor]	-16	54*[inhibitor]	10	41	-29	85
